Where “and” joins values, the source holds several entries; their conditions need not be identical. Equal entries are not always repeated. Where two headings read alike, the source gives them in different places.
Key:
rabbit telemetry study = assay type: in vivo
[1] = 4 day oral dosing study in rats; assay type: in vivo
[2] = in vitro biotransformation assays; assay type: in vitro ADME
CYP3A4 [3] = biological target: T1, CYP3A4 (Homo sapiens, UniProt P08684); test: CYP 3A4 HLM time-dependent inhibition; assay type: in vitro ADME
hERG ion channel = hERG ion channel (Homo sapiens, UniProt Q12809); test: hERG patch-clamp electrophysiology; assay type: cell-based
total Aβ1–x = total Aβ1–x formation; assay type: cell-based
H4-APPsw cells = test: Aβ species in cultured H4-APPsw cells by mass spectrometry; assay type: cell-based
pharmacokinetics in rat = settings: Sprague-Dawley, in vivo, iv, 2 mg/kg
pharmacokinetics in dog = settings: male, beagle, in vivo, iv, 1 mg/kg
[4] = pharmacokinetics in cynomolgus monkey; settings: male, in vivo, iv, 1 mg/kg
CYP3A4 [5] = biological target: T1, CYP3A4; test: recombinant CYP3A4 inhibition; assay type: in vitro ADME
Procedure, shortened: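 Recombinant human CYP3A4 was incubated with the test compound for 30 min, and an IC50 was determined.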

Caco-2 permeability = assay type: in vitro ADME; settings: human
CYP3A4 mRNA = CYP3A4 mRNA induction in cryopreserved primary human hepatocytes; assay type: cell-based; settings: 3.3–10 μM
[6] = 2-week oral repeat dose toxicity study in rats; assay type: in vivo
Procedure, shortened: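 Rats received the test compound orally for 2 weeks at 10, 30 and 100 mg/kg in repeat dosing. Endpoints included signs of stress, food consumption, duodenal histology for Notch-related goblet cell metaplasia, and liver for hepatotoxicity and necrosis.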

acute oral dose in dogs = assay type: in vivo
Procedure, shortened: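 Dogs received a single acute oral dose of 300 mg/kg. Bilirubin and other clinical pathology were assessed, and plasma Cmax and AUC were measured. Margins were taken relative to projected human Cmax and AUC at the efficacious clinical dose.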

[7] = projected human PK and dose; settings: 110 mg QD, steady state
Procedure, shortened: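 Human PK was predicted by allometric scaling of rat, dog and cynomolgus monkey PK, then combined with a rat PK/PD indirect response model.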

[8] = hemodynamics in conscious rats; assay type: in vivo; settings: any dose studied
CYP2C subfamily = test: CYP inhibition in human liver microsomes, CYP2C subfamily; assay type: in vitro ADME
[9] = test system: rest of the CYP isoforms tested (other than the CYP2C subfamily); test: CYP inhibition in human liver microsomes, rest of isoforms; assay type: in vitro ADME
[10] = cited from earlier work
Aβ peptide species = settings: intravenous administration; cited from earlier work
Aβ1–37 and Aβ1–38 = test: urea gel Western blotting of Aβ species; assay type: cell-based
[11] = single oral doses 10 to 1200 mg, multiweek daily 50 to 200 mg

T1 sequence (P08684 whole entry): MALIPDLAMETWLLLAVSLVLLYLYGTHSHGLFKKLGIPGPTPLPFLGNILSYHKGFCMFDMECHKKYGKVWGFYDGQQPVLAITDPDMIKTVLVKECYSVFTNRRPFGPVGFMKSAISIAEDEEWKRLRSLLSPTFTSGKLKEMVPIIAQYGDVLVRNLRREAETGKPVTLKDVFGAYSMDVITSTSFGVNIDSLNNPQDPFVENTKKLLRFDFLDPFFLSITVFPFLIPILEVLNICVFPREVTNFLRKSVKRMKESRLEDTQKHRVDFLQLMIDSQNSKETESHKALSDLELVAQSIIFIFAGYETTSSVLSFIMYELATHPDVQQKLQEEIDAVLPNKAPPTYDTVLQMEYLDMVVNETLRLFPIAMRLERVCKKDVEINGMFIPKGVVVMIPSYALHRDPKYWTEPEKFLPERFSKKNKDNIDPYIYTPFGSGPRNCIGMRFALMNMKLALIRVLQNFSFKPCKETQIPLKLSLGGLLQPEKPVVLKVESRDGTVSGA
hERG ion channel, sequence (Q12809 whole entry): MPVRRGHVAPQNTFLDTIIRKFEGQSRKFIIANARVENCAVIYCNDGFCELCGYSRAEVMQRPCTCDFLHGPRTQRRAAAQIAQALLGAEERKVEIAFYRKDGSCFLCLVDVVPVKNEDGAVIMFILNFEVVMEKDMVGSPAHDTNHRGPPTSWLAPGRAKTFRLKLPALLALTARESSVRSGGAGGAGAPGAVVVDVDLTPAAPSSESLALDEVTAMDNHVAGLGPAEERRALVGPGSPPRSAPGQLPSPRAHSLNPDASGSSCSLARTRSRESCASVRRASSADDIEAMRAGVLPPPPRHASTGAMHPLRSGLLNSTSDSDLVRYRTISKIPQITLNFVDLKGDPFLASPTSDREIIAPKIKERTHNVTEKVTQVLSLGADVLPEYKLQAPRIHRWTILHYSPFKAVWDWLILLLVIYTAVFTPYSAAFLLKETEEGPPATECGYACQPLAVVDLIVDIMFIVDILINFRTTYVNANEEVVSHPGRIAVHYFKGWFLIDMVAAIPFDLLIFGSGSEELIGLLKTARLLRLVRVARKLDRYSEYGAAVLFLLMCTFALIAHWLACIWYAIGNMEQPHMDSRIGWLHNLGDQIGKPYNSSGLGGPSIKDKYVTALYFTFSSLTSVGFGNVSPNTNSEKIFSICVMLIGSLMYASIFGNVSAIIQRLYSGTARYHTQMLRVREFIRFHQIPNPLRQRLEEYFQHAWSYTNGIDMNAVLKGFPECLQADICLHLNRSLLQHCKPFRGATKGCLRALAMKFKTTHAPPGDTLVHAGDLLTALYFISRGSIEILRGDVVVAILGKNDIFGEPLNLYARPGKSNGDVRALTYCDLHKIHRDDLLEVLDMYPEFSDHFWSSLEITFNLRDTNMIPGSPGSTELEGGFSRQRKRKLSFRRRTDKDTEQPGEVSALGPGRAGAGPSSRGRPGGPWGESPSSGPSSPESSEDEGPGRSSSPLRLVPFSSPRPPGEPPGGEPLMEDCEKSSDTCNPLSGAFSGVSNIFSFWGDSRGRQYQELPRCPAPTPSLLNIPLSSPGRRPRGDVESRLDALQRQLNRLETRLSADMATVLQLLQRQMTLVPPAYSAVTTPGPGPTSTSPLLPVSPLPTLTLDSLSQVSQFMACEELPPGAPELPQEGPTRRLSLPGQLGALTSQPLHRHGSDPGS

## CNc1nc(Nc2ccc(-n3cnc(Cl)c3)c(OC)c2)nc2c1CC[C@H]2c1ccccc1 [Compound 3]
Rabbit telemetry study; rabbit telemetry
  safety margin vs the hERG NOAEL: 40 fold
[1]; 4 days oral, 10, 30, and 100 mg/kg
  tissue examination finding: hepatocellular necrosis at all doses studied
[1]; 4 days oral, all doses, visibly yellow plasma
  plasma bilirubin finding: increase in unconjugated bilirubin
[2]
  metabolism: confined to N-demethylation and monohydroxylation of the D-ring

## CNc1nc(Cc2ccccc2)nc(Nc2ccc(-n3cnc(C)c3)c(OC)c2)n1 [Compound 2, 6-benzyl-N2-(3-methoxy-4-(4-methyl-1H-imidazol-1-yl)phenyl)-N4-methyl-1,3,5-triazine-2,4-diamine]
CYP3A4 [3]; in words
  CYP3A4 inhibition: potent and time-dependent CYP3A4 inhibition
hERG ion channel; in words
  hERG inhibition: potent hERG inhibition

## CNc1nc(Nc2ccc(-n3cnc(C)n3)c(OC)c2)nc2c1CC[C@H]2c1ccc(F)cc1 [Compound 4, (S)-7-(4-fluorophenyl)-N^2-(3-methoxy-4-(3-methyl-1H-1,2,4-triazol-1-yl)phenyl)-N^4-methyl-6,7-dihydro-5H-cyclopenta[d]pyrimidine-2,4-diamine]
Total Aβ1–x; concentrations up to 10 μM, Aβ1–x ELISA, H4-APPsw cells
  total Aβ1–x: unchanged
H4-APPsw cells
  change in Aβ1–37 and Aβ1–38: corresponding increase
  change in Aβ1–42 and Aβ1–40: large decrease
Pharmacokinetics in rat
  clearance at 24 h: 11.2 ± 0.4 mL/min/kg
Pharmacokinetics in dog
  clearance at 24 h: 12.5 ± 1.2 mL/min/kg
[4]
  clearance at 24 h: 31.3 ± 9.5 mL/min/kg
CYP3A4 [3]; HLM
  CYP 3A4 HLM time-dependent inhib. KI: 82.5 µM and 83 µM
CYP3A4 [5]
  IC50: 0.51 µM
hERG ion channel
  fold less potent at hERG than compound 3: 6 fold
Caco-2 permeability
  Papp: 3.5 ×10⁻⁶ cm/s
AMES
  AMES result: negative
CYP3A4 mRNA
  elevation of CYP3A4 mRNA: 36–43%
Rabbit telemetry study; unconscious rabbits, 3 mg/kg
  change in QTcf: no change
Rabbit telemetry study; unconscious rabbits, 10 mg/kg
  exposure: 50 µM
Rabbit telemetry study; unconscious rabbits, doses of 10 mg/kg and higher
  hemodynamic effects: increased blood pressure and decreased heart rate
[6]; 2-week oral
  Notch-related goblet cell metaplasia in the duodenum: no Notch-related goblet cell metaplasia
  bilirubin finding: minimal, nontoxicologically significant bilirubin elevation
  hepatotoxicity or necrosis: no hepatotoxicity or necrosis was observed
[6]; 2-week oral, 10, 30, and 100 mg/kg
  tolerability: well tolerated
[6]; 2-week, 100 mg/kg oral
  findings in high dose group: stress and reduced food consumption effects
[6]; 2-week, NOAEL 30 mg/kg, vs 4 μM·h
  margin over the projected human efficacious exposure at the NOAEL: 48 fold
Acute oral dose in dogs; 300 mg/kg
  margin in Cmax to the projected efficacious clinical dose: 43 fold
Acute oral dose in dogs; acute oral dose of 300 mg/kg
  tolerability: tolerated with no significant changes in bilirubin levels or other clinical pathological assessments
[7]
  projected human brain Aβ1–42 reduction: 31%
[8]
  hemodynamic effects (blood pressure, heart rate): not seen
CYP2C subfamily
  CYP2C subfamily IC50s: single digit micromolar
[9]
  IC50: > 17 µM
[10]; 200 mg for 24 days
  ALT finding: ALT elevations were observed
[10]; dosed acutely
  tolerability: well tolerated
[10]; [11]
  Aβ1–37 and Aβ1–38 in plasma and CSF: dose-dependent increase
  Aβ1–42 and Aβ1–40 in plasma and CSF: decrease
  total Aβ1–x in plasma and CSF: no change
Aβ peptide species
  distribution among Aβ peptide species in rat brain and CSF: same distribution among Aβ peptide species was recapitulated

## CNc1nc(Nc2ccc(-n3cncn3)c(OC)c2)nc(-c2ccccc2)n1 [Compound 1]
Total Aβ1–x
  effect on total Aβ1–x formation: No effect
Aβ1–37 and Aβ1–38
  levels of Aβ1–37 and Aβ1–38: increased levels

— PMC6421538 (ACS Medicinal Chemistry Letters, 2019)
